Published values of several laboratories.
Protocols differ between the studies behind these lines.
Target: Casein kinase I isoform delta (CSNK1D, Homo sapiens, UniProt P48730)

SMILES	test	setting	endpoint	value
O=c1[nH]c2ccccc2n1C1CCN(Cc2ccc(-c3[nH]c4cc5ncnc5cc4nc3-c3ccccc3)cc2)CC1	cell-free assay	0.5 µM	remaining signal	100%
Cc1nn(C)cc1-c1nc2c(N3CCN(Cc4ccc(Cl)cc4)CC3)c(Cl)cnc2[nH]1	binding, competition with immobilised ligand	1 µM	remaining binding	100%
Nc1ncc(-c2nc(N3CCOCC3)nc(N3CCOCC3)n2)c(C(F)F)n1	binding, competition with immobilised ligand	10 µM	remaining binding	90%
Cn1cc(-c2cc(F)cc(N3CCn4c(cc5c4CCCC5)C3=O)c2CO)cc(Nc2ccc(N3CCN(C4COC4)CC3)cn2)c1=O	enzyme activity, inhibitor	0.1 µM	inhibition	6%
COc1ncccc1-c1cnn2ccc(N3CCN(C(=O)OC(C)C)CC3)nc12	binding, competition with immobilised ligand	1 µM	remaining binding	85%
Cn1cncc1[C@@](O)(COc1ccc(C#N)cc1-c1ccc(OC(F)(F)F)cc1)c1ccc(C#N)cc1	cell-free assay, competition with immobilised ligand	1 µM	remaining binding	94%
Cn1cc(-c2cccc(N3CCc4c(sc5c4CC(C)(C)C5)C3=O)c2CO)cc(Nc2ccncn2)c1=O	enzyme activity, inhibitor	1 µM	inhibition	0%
CC(C)(C)c1cc(C=C(C#N)C#N)cc(Br)c1O	enzyme activity, inhibitor	0.5 µM	remaining activity	85.5%
